According to ChEMBL document CHEMBL2380295, “Structure-activity studies on the side chain of a simplified analog of aplysiatoxin (aplog-1) with anti-proliferative activity” (Bioorg Med Chem, 2013):

Key:
[1] = Cytotoxicity against human Raji cells assessed as cell viability at 10^-6 M; type: cell-based; details: read-out: Activity
[2] = species: Mus musculus; test: Toxicity in ICR mouse assessed as development of tumors at 8.5 nmol treated twice a week from week 1 to week 20; type: organism-based; details: in vivo
Procedure, shortened: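 Mouse skin two-stage carcinogenesis: initiation by a single application of 390 nmol DMBA. From one week later, 8.5 nmol test compound was applied twice weekly from week 1 to week 20. The control group received DMBA then 1.7 nmol TPA twice weekly. Tumor development was monitored over time.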

[3] = Cytotoxicity against human Raji cells assessed as cell viability at 10^-7 M; type: cell-based; details: read-out: Activity
[4] = test system: Human gammaherpesvirus 4; test: Induction of EBV-early antigen expressed in human Raji cells at 10^-6 M after 48 hrs by immunofluorescence assay relative to control; type: organism-based; details: human gammaherpesvirus 4, raji, 1 µM
Procedure, shortened: (§1)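 Raji B-lymphoblastoid cells (5 × 10^5/mL) in RPMI 1640 with 10% FBS, with 4 mM sodium n-butyrate as synergist and test compound at 10^-7 or 10^-6 M (final DMSO 0.4%). Incubated 48 h at 37 °C under 5% CO2. Smears were stained by indirect immunofluorescence using NPC patient serum and FITC anti-human IgG. At least 500 cells counted; % EA-positive recorded; n = 3, SEM.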

[5] = test system: Human gammaherpesvirus 4; test: Induction of EBV-early antigen expressed in human Raji cells at 10^-7 M after 48 hrs by immunofluorescence assay relative to control; type: organism-based; details: human gammaherpesvirus 4, raji, 0.1 µM; procedure, shortened: as §1
[6] = test system: PC-3; test: Growth inhibition of human PC3 cells after 48 hrs by sulforhodamine B assay; type: functional; details: PC-3, 48 h
Procedure, shortened: (§2)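 Yamori 39-line human cancer panel, NCI method with modifications. Cells plated in RPMI 1640 plus 5% FBS, attached overnight, then exposed 48 h to compound at 10^-8, 10^-7, 10^-6, 10^-5 and 10^-4 M. Sulforhodamine B staining read at 525 nm; % growth = 100[(T−T0)/(C−T0)] from duplicate-point averages, with T0 the time-zero absorbance. GI50 is the concentration giving 50.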

[7] = test system: DU-145; test: Growth inhibition of human DU145 cells after 48 hrs by sulforhodamine B assay; type: functional; details: DU-145, 48 h; procedure, shortened: as §2
[8] = test system: MKN-74; test: Growth inhibition of human MKN74 cells after 48 hrs by sulforhodamine B assay; type: functional; details: MKN-74, 48 h; procedure, shortened: as §2
[9] = test system: MKN-28; test: Growth inhibition of human MKN28 cells after 48 hrs by sulforhodamine B assay; type: functional; details: MKN-28, 48 h; procedure, shortened: as §2
[10] = test system: MKN-45; test: Growth inhibition of human MKN45 cells after 48 hrs by sulforhodamine B assay; type: functional; details: MKN-45, 48 h; procedure, shortened: as §2
[11] = test system: MKN-7; test: Growth inhibition of human MKN7 cells after 48 hrs by sulforhodamine B assay; type: functional; details: MKN-7, 48 h; procedure, shortened: as §2
[12] = test system: St-4; test: Growth inhibition of human St-4 cells after 48 hrs by sulforhodamine B assay; type: functional; details: St-4, 48 h; procedure, shortened: as §2
[13] = Growth inhibition of human MKN1 cells after 48 hrs by sulforhodamine B assay; type: functional; details: MKN-1, 48 h; procedure, shortened: as §2
[14] = Growth inhibition of human RXF631L cells after 48 hrs by sulforhodamine B assay; type: functional; details: RXF 631, 48 h; procedure, shortened: as §2
[15] = test system: ACHN; test: Growth inhibition of human ACHN cells after 48 hrs by sulforhodamine B assay; type: functional; procedure, shortened: as §2
[16] = test system: OVCAR-8; test: Growth inhibition of human OVCAR8 cells after 48 hrs by sulforhodamine B assay; type: functional; details: OVCAR-8, 48 h; procedure, shortened: as §2
[17] = test system: SK-OV-3; test: Growth inhibition of human SKOV3 cells after 48 hrs by sulforhodamine B assay; type: functional; details: SK-OV-3, 48 h; procedure, shortened: as §2
[18] = test system: OVCAR-5; test: Growth inhibition of human OVCAR5 cells after 48 hrs by sulforhodamine B assay; type: functional; details: OVCAR-5, 48 h; procedure, shortened: as §2
[19] = test system: OVCAR-3; test: Growth inhibition of human OVCAR3 cells after 48 hrs by sulforhodamine B assay; type: functional; details: OVCAR-3, 48 h; procedure, shortened: as §2
[20] = test system: OVCAR-4; test: Growth inhibition of human OVCAR4 cells after 48 hrs by sulforhodamine B assay; type: functional; details: OVCAR-4, 48 h; procedure, shortened: as §2
[21] = test system: DMS-114; test: Growth inhibition of human DMS114 cells after 48 hrs by sulforhodamine B assay; type: functional; details: DMS-114, 48 h; procedure, shortened: as §2
[22] = test system: LOX IMVI; test: Growth inhibition of human LOXIMVI cells after 48 hrs by sulforhodamine B assay; type: functional; procedure, shortened: as §2
[23] = test system: A549; test: Growth inhibition of human A549 cells after 48 hrs by sulforhodamine B assay; type: functional; details: A549, 48 h; procedure, shortened: as §2
[24] = test system: DMS-273; test: Growth inhibition of human DMS273 cells after 48 hrs by sulforhodamine B assay; type: functional; details: DMS-273, 48 h; procedure, shortened: as §2
[25] = test system: NCI-H460; test: Growth inhibition of human NCI-H460 cells after 48 hrs by sulforhodamine B assay; type: functional; details: NCI-H460, 48 h; procedure, shortened: as §2
[26] = test system: NCI-H226; test: Growth inhibition of human NCI-H226 cells after 48 hrs by sulforhodamine B assay; type: functional; details: NCI-H226, 48 h; procedure, shortened: as §2
[27] = test system: NCI-H522; test: Growth inhibition of human NCI-H522 cells after 48 hrs by sulforhodamine B assay; type: functional; details: NCI-H522, 48 h; procedure, shortened: as §2
[28] = test system: HCT-116; test: Growth inhibition of human HCT116 cells after 48 hrs by sulforhodamine B assay; type: functional; details: HCT-116, 48 h; procedure, shortened: as §2
[29] = test system: NCI-H23; test: Growth inhibition of human NCI-H23 cells after 48 hrs by sulforhodamine B assay; type: functional; details: NCI-H23, 48 h; procedure, shortened: as §2
[30] = test system: HCT-15; test: Growth inhibition of human HCT15 cells after 48 hrs by sulforhodamine B assay; type: functional; details: HCT-15, 48 h; procedure, shortened: as §2
[31] = test system: KM12; test: Growth inhibition of human KM12 cells after 48 hrs by sulforhodamine B assay; type: functional; details: KM12, 48 h; procedure, shortened: as §2
[32] = test system: HT-29; test: Growth inhibition of human HT-29 cells after 48 hrs by sulforhodamine B assay; type: functional; details: HT-29, 48 h; procedure, shortened: as §2
[33] = test system: SNB-78; test: Growth inhibition of human SNB78 cells after 48 hrs by sulforhodamine B assay; type: functional; details: SNB-78, 48 h; procedure, shortened: as §2
[34] = Growth inhibition of human HCC2998 cells after 48 hrs by sulforhodamine B assay; type: functional; details: HCC 2998, 48 h; procedure, shortened: as §2
[35] = test system: SF-539; test: Growth inhibition of human SF539 cells after 48 hrs by sulforhodamine B assay; type: functional; details: SF-539, 48 h; procedure, shortened: as §2
[36] = test system: SNB-75; test: Growth inhibition of human SNB75 cells after 48 hrs by sulforhodamine B assay; type: functional; details: SNB-75, 48 h; procedure, shortened: as §2
[37] = test system: SF-295; test: Growth inhibition of human SF295 cells after 48 hrs by sulforhodamine B assay; type: functional; details: SF-295, 48 h; procedure, shortened: as §2
[38] = test system: U-251; test: Growth inhibition of human U251 cells after 48 hrs by sulforhodamine B assay; type: functional; details: U-251, 48 h; procedure, shortened: as §2
[39] = test system: SF-268; test: Growth inhibition of human SF268 cells after 48 hrs by sulforhodamine B assay; type: functional; details: SF-268, 48 h; procedure, shortened: as §2
[40] = test system: MCF7; test: Growth inhibition of human MCF7 cells after 48 hrs by sulforhodamine B assay; type: functional; details: MCF7, 48 h; procedure, shortened: as §2
[41] = test system: MDA-MB-231; test: Growth inhibition of human MDA-MB-231 cells after 48 hrs by sulforhodamine B assay; type: functional; details: MDA-MB-231, 48 h; procedure, shortened: as §2
[42] = Growth inhibition of human BSY1 cells after 48 hrs by sulforhodamine B assay; type: functional; details: BSY-1, 48 h; procedure, shortened: as §2
[43] = Growth inhibition of human HBC5 cells after 48 hrs by sulforhodamine B assay; type: functional; details: HBC5, 48 h; procedure, shortened: as §2
[44] = Growth inhibition of human HBC4 cells after 48 hrs by sulforhodamine B assay; type: functional; details: HBC4, 48 h; procedure, shortened: as §2
[45] = Octanol-water partition coefficient, log P of the compound by HPLC analysis; type: physicochemical
Procedure, shortened: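 log P was estimated from HPLC retention, with column dead time measured using unretained formamide.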

[46] = biological target: T1, Protein kinase C delta type (Homo sapiens, UniProt Q05655); test: Inhibition of [3H]PDBu binding to PKCdelta-C1A domain peptide (unknown origin)
T1 sequence (Q05655 whole entry, the tested form may be a part): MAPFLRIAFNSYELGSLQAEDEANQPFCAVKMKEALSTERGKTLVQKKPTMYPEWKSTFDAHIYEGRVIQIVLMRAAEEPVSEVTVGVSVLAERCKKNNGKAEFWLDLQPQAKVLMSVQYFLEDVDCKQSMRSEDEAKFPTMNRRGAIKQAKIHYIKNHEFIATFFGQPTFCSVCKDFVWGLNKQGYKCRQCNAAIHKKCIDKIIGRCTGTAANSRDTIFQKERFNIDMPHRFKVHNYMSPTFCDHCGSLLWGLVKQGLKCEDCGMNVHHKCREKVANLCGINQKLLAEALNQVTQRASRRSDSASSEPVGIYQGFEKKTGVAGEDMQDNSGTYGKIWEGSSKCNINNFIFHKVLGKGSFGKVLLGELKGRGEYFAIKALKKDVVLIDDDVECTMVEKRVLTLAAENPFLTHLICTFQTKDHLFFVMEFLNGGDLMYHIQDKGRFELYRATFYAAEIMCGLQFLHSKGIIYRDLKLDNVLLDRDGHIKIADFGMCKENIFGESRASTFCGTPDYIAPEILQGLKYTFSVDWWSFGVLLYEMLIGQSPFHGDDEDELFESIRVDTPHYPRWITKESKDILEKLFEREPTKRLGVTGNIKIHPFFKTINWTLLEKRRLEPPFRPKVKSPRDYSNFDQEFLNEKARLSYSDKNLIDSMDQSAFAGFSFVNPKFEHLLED
Procedure, shortened: (§3)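 Competitive [3H]PDBu binding used 14 or 40 nM PKCδ C1 peptide and 20 nM [3H]PDBu (19.6 Ci/mmol), in 50 mM Tris-maleate (pH 7.4 at 4 °C) with 50 µg/mL phosphatidylserine, 3 mg/mL bovine γ-globulin and varied inhibitor concentrations. IC50 was taken as 50% inhibition of specific binding. Ki was derived by the Sharkey–Blumberg method.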

[47] = biological target: T1, Protein kinase C delta type; test: Inhibition of [3H]PDBu binding to PKCdelta-C1B domain peptide (unknown origin); procedure, shortened: as §3

## CC1(C)CC[C@@H]2CC(=O)O[C@@H](CO)CC(=O)O[C@@H]3C[C@@H](CCCCc4cc(O)ccc4Br)O[C@@]1(C3)O2
[1]
  viability at 1 µM: 40%
[2]
  Activity: Non-toxic
[3]
  viability at 0.1 µM: 50%
[4]
  Activity: 1.9%
[5]
  Activity: 1.8%
[6]
  GI50: 2950 nM
[7]
  GI50: 11.5 µM
[8]
  GI50: 13.8 µM
[9]
  GI50: 12 µM
[10]
  GI50: 1820 nM
[11]
  GI50: 6.92 µM
[12]
  GI50: 955 nM
[13]
  GI50: 11.7 µM
[14]
  GI50: 16.2 µM
[15]
  GI50: 5.13 µM
[16]
  GI50: 16.2 µM
[17]
  GI50: 15.5 µM
[18]
  GI50: 7.76 µM
[19]
  GI50: 13.5 µM
[20]
  GI50: 14.5 µM
[21]
  GI50: 12.6 µM
[22]
  GI50: 794 nM
[23]
  GI50: 5.01 µM
[24]
  GI50: 11.7 µM
[25]
  GI50: 1660 nM
[26]
  GI50: 11.7 µM
[27]
  GI50: 13.5 µM
[28]
  GI50: 10.7 µM
[29]
  GI50: 11.5 µM
[30]
  GI50: 15.5 µM
[31]
  GI50: 4.27 µM
[32]
  GI50: 13.2 µM
[33]
  GI50: 15.5 µM
[34]
  GI50: 794 nM
[35]
  GI50: 11 µM
[36]
  GI50: 12.3 µM
[37]
  GI50: 5.5 µM
[38]
  GI50: 12.6 µM
[39]
  GI50: 12.6 µM
[40]
  GI50: 18.2 µM
[41]
  GI50: 468 nM
[42]
  GI50: 2630 nM
[43]
  GI50: 15.8 µM
[44]
  GI50: 97.7 nM
[45]
  logP: 4
[46]
  Ki: 66 nM
[47]
  Ki: 3.5 nM
